How the values were obtained:
[1] = Drug level in rat brain at 0.1 mg, iv at 1 hr; type: ADME, organism-based; details: read-out: Drug uptake
Summary of the method: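 Rats given 0.1 mg/kg i.v.; brain homogenized 1 h after dosing and compound concentration measured in tissue.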

[2] = Bioavailability in rat; type: ADME, organism-based; details: in vivo
Summary of the method: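 Rat cassette dosing, 1 mg/kg po.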

| Structure (SMILES) | concentration at 1 h [1] | bioavailability [2] |
| --- | --- | --- |
| Cc1noc(NC(=O)N2CCN(c3nc(-c4ccc(F)cc4)cs3)CC2)c1C | 132 ng/g | – |
| Cc1noc(NC(=O)N2CCN(c3nc(-c4ccc(F)cc4F)cs3)CC2)c1C | 82 ng/g | – |
| Cc1noc(NC(=O)N2CCN(c3nc(-c4ccccc4)ns3)CC2)c1C | 25 ng/g | – |
| Cc1noc(NC(=O)N2CCN(c3nc(-c4ccccc4)cs3)CC2)c1C | 23 ng/g | – |
| Cc1noc(NC(=O)N2CCN(c3nc(-c4ccccc4F)ns3)CC2)c1C | 4.6 ng/g | – |
| Cc1noc(NC(=O)N2CCN(c3nc(-c4ccccc4F)cs3)CC2)c1C | 103 ng/g | – |
| Cc1noc(NC(=O)N2CCN(c3nc(-c4cccc(F)c4)ns3)CC2)c1C | 12 ng/g | – |
| Cc1noc(NC(=O)N2CCN(c3nc(-c4cccc(F)c4)cs3)CC2)c1C | 101 ng/g | – |
| Cc1noc(NC(=O)N2CCN(c3nc(-c4ccc(F)cc4)ns3)CC2)c1C | 17 ng/g | – |
| O=C(Nc1noc2ccccc12)N1CCN(c2nc(-c3ccccc3)ns2)CC1 | – | 5% |

— ChEMBL document CHEMBL2321707, “Synthesis, SAR study, and biological evaluation of a series of piperazine ureas as fatty acid amide hydrolase (FAAH) inhibitors” (Bioorg Med Chem, 2013)
